The source of these data is ChEMBL document CHEMBL4130600, “Keikipukalides, Furanocembrane Diterpenes from the Antarctic Deep Sea Octocoral Plumarella delicatissima” (J Nat Prod, 2018).

The subject of one assay is Enterobacter. The assay can be described thus: Antibacterial activity against drug-resistant Enterobacter. In kind it is functional, organism-based.
The next assay relates to Enterococcus faecium. The experiment in a line: Antibacterial activity against drug-resistant Enterococcus faecium. Format: functional, organism-based.
A further assay has as its system Clostridioides difficile. The experiment in a line: Antibacterial activity against Clostridium difficile. In kind it is functional, organism-based.
For a further assay, the system named is Acinetobacter baumannii. The assay can be described thus: Antibacterial activity against drug-resistant Acinetobacter baumannii. Format: functional, organism-based.
In a further assay the test system is Leishmania donovani. The assay can be described thus: Antileishmanial activity against Leishmania donovani MHOM/SD/75/1246/130 axenic amastigotes infected in mouse J774A.1 cells after 72 hrs by Draq5 staining based assay. The note with it: MHOM/SD/75/1246/130, J774.A1, 72 h. Format: functional, organism-based. In short, it runs like this: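 Amastigotes grown axenically at 37 °C in RPMI 1640, pH 5.5, with Hepes, MES, hemin, xanthine, Tween-80 and 20% heat-inactivated FBS. Parasites added 10:1 to 2000 J774A.1 macrophages per well, 24 h at 37 °C, 5% CO2, then extracellular parasites washed off. Compounds from 10 μg/mL, 1:2 serial dilution, 72 h. Fixed in 2% paraformaldehyde, Draq5 stain, imaged; amastigotes per 500 macrophages counted for IC50.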

The next assay has as its system Klebsiella pneumoniae. The experiment in a line: Antibacterial activity against drug-resistant Klebsiella pneumoniae. Format: functional, organism-based.
For a further assay, the system named is Pseudomonas aeruginosa. The experiment in a line: Antibacterial activity against drug-resistant Pseudomonas aeruginosa. Format: functional, organism-based.
A further assay relates to A549. The assay can be described thus: Cytotoxicity against human A549 cells after 72 hrs by CellTiter 96 AQueous one solution cell proliferation assay. In kind it is cell-based. The note with it: A549, 72 h. In short, it runs like this:
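A549 cells seeded at 1440 cells/well in F12K with 10% FBS and 1% penicillin–streptomycin, with compounds in doubling dilutions from 50 μg/mL final. Incubated 72 h at 37 °C, 5% CO2. MTS added 4 h before the end, OD read at 490 nm. Controls were cells with media and media alone.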

Another assay deals with Naegleria fowleri. The experiment in a line: […] activity against Naegleria fowleri. In kind it is functional, organism-based.
Another assay has as its system Staphylococcus aureus. The assay can be described thus: Antibacterial activity against drug-resistant Staphylococcus aureus. Format: functional, organism-based.

Activity calls are given as the source filed them. The calls are words filed in the database; no cut-off is given here.

Consider `C=C(C)[C@H]1CC2=C(C=O)C=C(O2)[C@H]2O[C@]2(C)C[C@@H]2OC(=O)/C(=C\[C@H]1OC(C)=O)[C@H]2OC(C)=O`, for which the result with Enterobacter, in the assay on Enterococcus faecium, with Clostridioides difficile, in the assay on Acinetobacter baumannii, with Klebsiella pneumoniae and with Pseudomonas aeruginosa was inactive. The outcome with Naegleria fowleri and with Staphylococcus aureus was inactive. In addition, the figures for the IC50 in the assay with Leishmania donovani and in the assay on A549 were 8.5 µM and over 50 µM, respectively.

As to `C=C(C)[C@@H]1/C=C/[C@]23O[C@H]2[C@H](C[C@](C)(O)[C@@H](OC(C)=O)C2=CC(C=O)=C(C1)O2)OC3=O`, the result in the assay with Enterobacter, with Enterococcus faecium, in the assay on Clostridioides difficile, in the assay on Acinetobacter baumannii, in the assay on Klebsiella pneumoniae and in the assay on Pseudomonas aeruginosa was inactive. The outcome in the assay on Naegleria fowleri and in the assay on Staphylococcus aureus was inactive. Also, the IC50 (in general, the concentration that inhibits the measured activity by half) with Leishmania donovani was 12 µM; with A549 it was over 50 µM.

`C=C(C)[C@@H]1/C=C/[C@]23O[C@H]2[C@H](C[C@@]2(C)O[C@@H]2C2=CC(C=O)=C(C1)O2)OC3=O`: the result in the assay with Enterobacter, in the assay with Enterococcus faecium, with Clostridioides difficile, in the assay with Acinetobacter baumannii, in the assay on Klebsiella pneumoniae and with Pseudomonas aeruginosa was inactive. For the same compound, the outcome in the assay on Naegleria fowleri and in the assay on Staphylococcus aureus was inactive. The 50% inhibitory concentration (IC50) in the assay with Leishmania donovani is over 28 µM; in the assay with A549, over 50 µM.

In the case of `C=C(C)[C@@H]1CCC2=C[C@H](C[C@@]3(C)O[C@@H]3C3=CC(C=O)=C(C1)O3)OC2=O`, the outcome in the assay on Enterobacter, with Enterococcus faecium, in the assay on Clostridioides difficile, in the assay with Acinetobacter baumannii, in the assay on Klebsiella pneumoniae and in the assay on Pseudomonas aeruginosa was inactive. Also, the outcome in the assay on Naegleria fowleri and in the assay on Staphylococcus aureus was inactive. For the same compound, the results for the IC50 in the assay on Leishmania donovani and with A549 were 1.9 µM and over 50 µM, respectively.

As to `C=C(C)[C@@H]1CC(=O)[C@H]2[C@H](C1)[C@@H]1C(=O)O[C@@H]3C[C@]4(C)O[C@H]2C(=O)[C@@H]4[C@H]13`, the outcome in the assay with Enterobacter, in the assay on Enterococcus faecium, in the assay on Clostridioides difficile, in the assay with Acinetobacter baumannii, in the assay on Klebsiella pneumoniae and in the assay on Pseudomonas aeruginosa was inactive. In addition, the outcome in the assay with Naegleria fowleri and in the assay with Staphylococcus aureus was inactive. Moreover, the half-inhibitory concentration (IC50) with Leishmania donovani was 4.4 µM; with A549 it was over 50 µM.

As to `CCCCCCCCCCCCCCCCOP(=O)([O-])OCC[N+](C)(C)C` [MILTEFOSINE], the IC50 in the assay on Leishmania donovani came to 6.2 µM.

Consider `C=C(C)[C@H]1CC2=C(C=O)C=C(O2)[C@H]2O[C@]2(C)C[C@H]2C=C(C(=O)O2)[C@@H](OC(C)=O)C1`, for which the outcome with Enterobacter, in the assay with Enterococcus faecium, in the assay with Clostridioides difficile, in the assay on Acinetobacter baumannii, with Klebsiella pneumoniae and with Pseudomonas aeruginosa was inactive. Besides, the outcome with Naegleria fowleri and with Staphylococcus aureus was inactive. Also, the IC50 is 8.8 µM with Leishmania donovani and over 50 µM with A549.

For `C=C(C)[C@@H]1C/C=C2\C(=O)O[C@@H](C[C@@]3(C)O[C@@H]3C3=CC(C=O)=C(C1)O3)[C@@H]2OC(C)=O`, the outcome in the assay with Enterobacter, in the assay on Enterococcus faecium, in the assay on Clostridioides difficile, with Acinetobacter baumannii, in the assay on Klebsiella pneumoniae and with Pseudomonas aeruginosa was inactive. In addition, the result in the assay with Naegleria fowleri and in the assay with Staphylococcus aureus was inactive. In addition, the IC50 with Leishmania donovani was 8.8 µM; in the assay with A549, over 50 µM.
